The RNAGym collection of RNA variant scans (doi:10.1126/science.aae0568)
Fewer inactive variants are shown than the library holds.

B1: tRNA (parent)
chain: GUUCCGUUGGCGUAAUGGUAACGCGUCUCCCUCCUAAGGAGAAGACUGCGGGUUCGAGUCCCGUACGGAACG

Variants of: B1
Assay: yeast fitness relative to wild type (ratio to wild type); higher = fitter; tRNA-Arg(CCU), competitive growth, 37 C, YPD
Procedure, shortened: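 Variants of the tRNA-Arg(CCU) gene were chemically synthesised with a 3% per-site mutation rate across 69 sites and placed at the native genomic locus in Saccharomyces cerevisiae. Six parallel replicates of the pooled strains were competed in YPD at 37°C for 24 hours, and gene amplicons from the start and end populations were read by 100-nucleotide paired-end sequencing. Darwinian fitness relative to wild type was derived from changes in genotype frequencies. Genotypes required ≥ 100 starting reads, and estimates < 0.5 were set to 0.5.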

| Variant | yeast fitness |
| --- | --- |
| GUUCCGUUGGCGUAAUGGUAACGCGUCUCCCUCCUAGGGAGUAGACUCUGGGUUCGAGUCCCGUACGGAACG | 0.599 |
| GUUCCGUUGGCGUAAUGGUAACGCGUCUCCCUCCUACGGAGAAAACUGCGGGUUCGAGUCCCGUACGGAACG | 0.776 |
| GUUCCGUUGGCGUAAUGGUAACGCGUCUCCCUCCUACGGAGAAGACUGCGGGUUCAAGUCCCGUACGGAACG | 0.829 |
| GUUCCGUUGGCGUAAUGGUAACGCGUCUCCCUCCUACGGAGAAGACUGCGGGUCCGAGUCCCGUACGGAACG | 0.799 |
| GUUCCGUUGGCGUAAUGGUAACGCGUCUCCCUCCUAGGGUGAAGACUGCGGGUUCGACUCCCGUACGGAACG | 0.729 |
| GUUCCGUUGGCGUAAUGGUAACGCGUCUCCCUCCUACGGAGAAGACUGCGGGUUCGAGUCCCCUACGGAACG | 0.663 |
| GUUCCGUUGGCGUAAUGGUAACGCGUCUCCCUCCUACGGAGAAGACUGCGGGUUCGAGUCCCAUACGGAACG | 0.612 |
| GUUCCGUUGGCGUAAUGGUAACGCGUCUCCCUCCUACGGAGAAGAGUGCGGGUUCGAGUCCGGUACGGAACG | 0.654 |
| GUUCCGUUGGCGUAAUGGUAACGCGUCUCCCUCCUAGGGGGAGGACUGCGGCUUCGAGGCCCGUACGGAACG | ≤ 0.5 |
| GUUCCGUUGGCGUAAUGGUAACGCGUCUCCCUCCUACGGAGAAGACUGCGGGUUCGAAUCCCGUACGGAACG | 0.844 |
| GUUCCGUUGGCGUAAUGGUAACGCGUCUCCCUCCUACGGAGAAGACUGCGGGUUCGAGUCCCGUCCGGAACG | 0.797 |
| GUUCCGUUGGCGUAAUGGUAACGCGUCUCCCUCCUACGGAAAAGACUGUGGGUUCGAGUGCCGUACGGAACG | ≤ 0.5 |
| GUUCCGUUGGCGUAAUGGUAACGCGUCUCCCUCCUACGGAGAAGACUGUGGGUGCGAGUCCCGUACGGAACG | ≤ 0.5 |
| GUUCCGUUGGCGUAAUGGUAACGCGUCUCCCUCCUACGGAGAAGACUGCGGGUUCGAGUCCGGUACGGCACG | ≤ 0.5 |
| GUUCCGUUGGCGUAAUGGUAACGCGUCUCCCUCCUACGGAAAAGACUGCGGGUUCGAGUCCCGUACGGAACG | 1.01 |
| GUUCCGUUGGCGUAAUGGUAACGCGUCUCCCUCCUACGGAGAAGAUUGCGGGUUCGAGUCCCGUCCCGAACG | ≤ 0.5 |
| GUUCCGUUGGCGUAAUGGUAACGCGUCUCCCUCCUACGGAGAAGACUGCGGGUUAGAGUCCCGUACGGAACG | 0.599 |
| GUUCCGUUGGCGUAAUGGUAACGCGUCUCCCUCCUACGGAGAAGACUGCGGGUUUGAGUCCCGUACGGAACG | 0.769 |
| GUUCCGUUGGCGUAAUGGUAACGCGUCUCCCUCCUACGGAGAAGACUGCGGGUUCGAGUCCUGUACGGAACG | 0.913 |

| Variant | yeast fitness |
| --- | --- |
| GUUCCGUUGGCGUAAUGGUAACGCGUCUCCCUCCUACGGAGAAGACUGCGGGUUGAAGUCCCGUACGGCACG | ≤ 0.5 |
| GUUCCGUUGGCGUAAUGGUAACGCGUCUCCCUCCUACGGAGAAGAUUGCGGGUUCGAGUCCCGUACGGAACG | 0.946 |
| GUUCCGUUGGCGUAAUGGUAACGCGUCUCCCUCCUACGGAGAAGACUGUGGGUUUGAGUCCCAUACCGAACG | ≤ 0.5 |
| GUUCCGUUGGCGUAAUGGUAACGCGUCUCCCUCCUACGCAGAAGACUGCCGGUUCGAGUCCCGUACGGAACG | ≤ 0.5 |
| GUUCCGUUGGCGUAAUGGUAACGCGUCUCCCUCCUACGGAAAAGACUGCGGGUUCGAGUCCCGUACGGACCG | ≤ 0.5 |
| GUUCCGUUGGCGUAAUGGUAACGCGUCUCCCUCCUACGGAGAAGACUGGGGGUUCGAGUCCCGUCCGGAACG | ≤ 0.5 |
| GUUCCGUUGGCGUAAUGGUAACGCGUCUCCCUCCUACAGAGAAGACUGCGGGUUCGAGUCCCAUACGGAACG | 0.549 |
| GUUCCGUUGGCGUAAUGGUAACGCGUCUCCCUCCUAGGGAGACGACUGCGGGUUCGAGUCCCGUACGGAACG | 0.89 |
| GUUCCGUUGGCGUAAUGGUAACGCGUCUCCCUCCUACGGAGAAGACUGCGGGUUCGAGUGCCGUAGGGAGCG | ≤ 0.5 |
| GUUCCGUUGGCGUAAUGGUAACGCGUCUCCCUCCUACGGAGAAGACUGCGGGUUCGUGUCCCGUACGGAACG | 0.633 |
| GUUCCGUUGGCGUAAUGGUAACGCGUCUCCCUCCUAGGGGGAAGUCUGCGGGUUCGAGUCCCGUACGGAACG | 0.566 |
| GUUCCGUUGGCGUAAUGGUAACGCGUCUCCCUCCUAGGGUGAAGACUGCGGGUUAGAGUCCCGUACGGAACG | 0.829 |
| GUUCCGUUGGCGUAAUGGUAACGCGUCUCCCUCCUACAGAGAAGACUGCGGGUUCGAGUCCCGUACGGAACG | 0.636 |
| GUUCCGUUGGCGUAAUGGUAACGCGUCUCCCUCCUACGGAGAAGACGGCGGGUUCGAGUCCGGUACGAAACG | 0.549 |
| GUUCCGUUGGCGUAAUGGUAACGCGUCUCCCUCCUACGGAGAACACUGCGGCUUCGAGCCCCGUAUGGAACG | 0.574 |
| GUUCCGUUGGCGUAAUGGUAACGCGUCUCCCUCCUACGCAGAAGACUGUGGGUUCGAGUCCCGUACGGAACG | ≤ 0.5 |
| GUUCCGUUGGCGUAAUGGUAACGCGUCUCCCUCCUAGGGAGAAGACUGCGGGUUCGAGUCCCGUACGGAACG | 0.734 |
| GUUCCGUUGGCGUAAUGGUAACGCGUCUCCCUCCUACGGAGAAGACUGCGGGUUCGAGUCCCGUAUGGAACG | 0.75 |
| GUUCCGUUGGCGUAAUGGUAACGCGUCUCCCUCCUACGGAGAAGACUGCGGGUUCGAGUCCCGUAGGGAACG | 0.586 |
